# Measured values: PMC3947130 (Molecular cancer therapeutics, 2013)
# Entries after “also recorded” stand apart in the source; their conditions may differ.
# B1: Tumor Necrosis Factor Related Apoptosis Inducing Ligand (protein, UniProt P50591 1-281, looked up)
# Tumor necrosis factor ligand …: MAMMEVQGGPSLGQTCVLIVIFTVLLQSLCVAVTYVYFTNELKQMQDKYSKSGIACFLKEDDSYWDPNDEESMNSPCWQVKWQLRQLVRKMILRTSEETISTVQEKQQNISPLVRERGPQRVAAHITGTRGRSNTLSSPNSKNEKALGRKINSWESSRSGHSFLSNLHLRNGELVIHEKGFYYIYSQTYFRFQEEIKENTKNDKQMVQYIYKYTSYPDPILLMKSARNSCWSKDAEYGLYSIYQGGIFELKENDRIFVSVTNEHLIDMDHEASFFGAFLVG
# Key:
# MDA-MB-231 cells = experiment: TRAIL-induced killing / TRAIL sensitization, cell viability; assay type: cell-based, human
# Procedure, shortened: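 MDA-MB-231 cells in DMEM/10% FBS seeded at 5000 cells/well and left to attach overnight. Pre-treated 4 h at 37°C with vehicle (0.1% DMSO) or 5 μM test compound, then TRAIL (up to 100 ng/mL) added for 20 h at 37°C. After 30 min at room temperature, CellTiter-Glo luminescence read. At least triplicate, at least three independent times.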
# [1] = system: non-canonical NF-κB pathway; experiment: Immunoblot of non-canonical NF-κB pathway; assay type: cell-based, human; conditions: MDA-MB-231 cells, 5 μM, 24 h, Fig. 4D
# Procedure, shortened: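 MDA-MB-231 cells grown in DMEM with 10% FBS, exposed to vehicle or 5 μM test compound for 24 h. Cell protein extracts immunoblotted for NIK, phospho-NF-κB2, NF-κB2 and cIAP-1/-2, with Erk 1/2 as loading control. HRP-conjugated anti-rabbit or anti-mouse secondary applied for 1 h, then enhanced chemiluminescence detection.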
molecule,measurement,setting,value
"Cc1ccc(S(=O)(=O)/C=C/C#N)cc1 [BAY 11-7082, reference compound]",effect of IKK inhibition in the model systems,MDA-MB-231 cells; data not shown,failed to have any effect
"O=Cc1coc2ccccc2c1=O [3-FC, reference compound]",sensitization to TRAIL,"MDA-MB-231 cells; 3-FC alone with TRAIL, Supp. Fig. S1D",results in sensitization to TRAIL
same,sensitization to TRAIL with IAP inhibition,"MDA-MB-231 cells; 3-FC together with IAP inhibition, Supp. Fig. S1D",induces even greater sensitization
CC(C)[C@H](NC(=O)[C@H](C)N)C(=O)N[C@@H](C)C(=O)NNc1ccccc1 [MLS-0412113],sensitization to TRAIL-mediated cell killing,"MDA-MB-231 cells; 5 μM pre-treatment 4 h, then TRAIL 20 h, Fig. 2B",no activity; also recorded: lacked TRAIL sensitizing ability altogether
CN[C@@H](C)C(=O)N[C@H]1CCO[C@H]2CC(C)(C)[C@@H](C(=O)N[C@@H]3CCCc4ccccc43)N2C1=O [SBI-0636457],NIK levels,[1],profound induction of NIK levels
same,phosphorylation and processing of NF-κB2,[1],enhanced phosphorylation and processing of NF-κB2
B1,cell death by TRAIL alone,"MDA-MB-231 cells; TRAIL alone, up to 100 ng/mL, 20 h, Fig. 2B",fails to induce appreciable cell death
